Active and inactive are the calls of the source.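 Rule for the calls, unless noted: active = fluorescence slope after compound addition differing from the mean of all screened samples at 99.7% confidence, in either direction; inactive = the rest.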

In general, inhibition refers to the change of the read-out against control, counted positive when it falls.

The nature of experiment [1]: inhibitors of TNFa-induced NFkB p65 translocation, primary screen, imaging, HUVEC, MLSMR starter and 10KST1 sets (AID 438;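 active = inhibition above 20% together with a positive visual image hit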;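 note: compound added about 3h40 before a 20 min TNFalpha stimulation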;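 for inhibition: signal is the nuclear over cytoplasmic p65 intensity ratio per well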). Particulars: HUVEC TNFa-induced p65 nuclear translocation; cell count: measured here: nuclei count (cytotoxicity indicator), at 2.08 µM; inhibition: at 2 µM, stronger effect = higher value, 0% TNFa-plus-vehicle, 100% no-TNFa wells.
The nature of experiment [2]: inhibitors of E-selectin induction by TNFa, primary screen, imaging, HUVEC, immunofluorescence, MLSMR starter and 10KST1 sets (AID 487;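 active = visually confirmed hit in the image check and inhibition above 20%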;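 for inhibition: signal is fraction of cell area covered by stained E-selectin grains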;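 for nuclei count: 100% = median nuclei count of all wells on the same plate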). Particulars: HUVEC TNFalpha-induced E-selectin immunofluorescence imaging, at 2 µM; inhibition: stronger effect = higher value; nuclei count: measured here: cell number, toxicity.
Experiment [3] is described as follows: DUSP6 inhibitors restoring Erk phosphorylation by chemical complementation, primary imaging in DUSP6-transfected HeLa (AID 609;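 active = compounds giving at least 50% inhibition in the cell-based MKP-3 phosphatase rescue imaging test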;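 for inhibition: phospho-Erk level distribution per well compared with pooled transfected vehicle control wells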). To be noted: HeLa MKP-3 transfected, phospho-Erk imaging KS statistic, at 10 µM, cells stimulated with TPA for 15 min.
The target in experiment [4] is Dual specificity protein phosphatase 6 (Homo sapiens) (UniProt Q16828). The description is as above. To be noted: HeLa MKP-3 transfected, phospho-Erk imaging KS statistic; at 10 µM; stronger effect = higher value; cells stimulated with TPA for 15 min.
Chain of Dual specificity protein phosphatase 6 (Homo sapiens) (Q16828 whole entry, looked up): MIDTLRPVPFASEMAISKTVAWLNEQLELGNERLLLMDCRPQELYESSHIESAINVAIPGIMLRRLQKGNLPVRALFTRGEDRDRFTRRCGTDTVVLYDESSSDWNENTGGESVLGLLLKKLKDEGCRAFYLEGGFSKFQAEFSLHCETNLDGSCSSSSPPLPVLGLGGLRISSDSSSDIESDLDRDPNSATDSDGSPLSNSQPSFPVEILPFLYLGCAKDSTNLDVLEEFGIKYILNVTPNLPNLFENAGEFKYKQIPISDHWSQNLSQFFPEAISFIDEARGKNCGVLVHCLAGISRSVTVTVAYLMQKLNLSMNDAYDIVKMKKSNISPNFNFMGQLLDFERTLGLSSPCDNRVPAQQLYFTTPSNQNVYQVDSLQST
The target in experiment [5] is Voltage-gated potassium channel subunit beta-2 (Rattus norvegicus) (UniProt P62483). The experiment in a line: KvBeta enzyme negative modulators, primary screen, biochemical, NADPH fluorescence (AID 622;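 active = fluorescence slope higher than the sample average by over 3 SD, cut at about -0.22 in these data, passing the limit was not always enough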;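 note: slope of raw intensity against log time taken from 70 to 1610 s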). To be noted: recombinant KvBeta, 4-cyanobenzaldehyde reduction, at 10 µM, stronger effect = higher value.
Chain of Voltage-gated potassium channel subunit beta-2 (Rattus norvegicus) (P62483 whole entry, looked up): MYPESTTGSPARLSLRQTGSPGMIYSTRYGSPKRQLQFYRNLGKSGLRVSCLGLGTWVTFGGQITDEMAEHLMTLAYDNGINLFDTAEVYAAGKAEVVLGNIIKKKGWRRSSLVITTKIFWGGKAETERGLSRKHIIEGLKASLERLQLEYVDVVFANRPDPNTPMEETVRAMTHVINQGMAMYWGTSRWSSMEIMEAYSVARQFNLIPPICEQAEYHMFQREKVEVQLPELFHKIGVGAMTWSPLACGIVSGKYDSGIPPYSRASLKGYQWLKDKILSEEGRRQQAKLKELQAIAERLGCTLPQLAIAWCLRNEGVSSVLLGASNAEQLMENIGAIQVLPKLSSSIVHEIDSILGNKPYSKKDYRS
Experiment [6] has the same target. The experiment is described as follows: KvBeta positive modulators, primary screen, biochemical, NADPH fluorescence (AID 623;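 active = NADPH fluorescence slope more negative than the mean of all samples by about 3 SD, 99.7% confidence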;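 note: fluorescence intensity change per second fitted from 20 to 320 s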). To be noted: Recombinant KvBeta, NADPH fluorescence decrease slope, 10 min; at 10 µM; stronger effect = lower value.
For experiment [7], the target named is Alpha-2C adrenergic receptor (Homo sapiens) (UniProt P18825). The experiment is described as follows: modulators of alpha2C/GIRK thallium flux, primary screen, cell-based, HEK293 alpha2C/GIRK1/2 (AID 624).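 Note: slope of fluorescence ratio to pre-addition baseline per second over 15 to 24 s.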 To be noted: thallium flux BTC fluorescence, at 10 µM, actives lie on both sides.
Chain of Alpha-2C adrenergic receptor (Homo sapiens) (P18825 whole entry, looked up): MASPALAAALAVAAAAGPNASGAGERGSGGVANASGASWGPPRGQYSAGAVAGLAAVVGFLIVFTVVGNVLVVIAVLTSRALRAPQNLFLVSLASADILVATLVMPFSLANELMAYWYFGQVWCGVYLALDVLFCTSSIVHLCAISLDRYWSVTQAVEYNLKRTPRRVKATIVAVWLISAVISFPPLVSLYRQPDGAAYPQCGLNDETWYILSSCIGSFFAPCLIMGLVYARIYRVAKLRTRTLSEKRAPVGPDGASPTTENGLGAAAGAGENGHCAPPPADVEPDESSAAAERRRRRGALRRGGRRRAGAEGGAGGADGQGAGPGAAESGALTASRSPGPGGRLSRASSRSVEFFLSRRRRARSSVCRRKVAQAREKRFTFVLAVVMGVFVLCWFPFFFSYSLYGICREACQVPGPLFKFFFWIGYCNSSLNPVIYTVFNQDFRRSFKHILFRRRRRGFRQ
Experiment [8] can be described thus: inhibitors of larval lipid processing in zebrafish, primary screen, whole organism, PED6 fluorescence, gall bladder and intestine (AID 686;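 active = a full or partial loss of lipid-probe fluorescence in the fish gall bladder, intestine or both, judged by eye; inactive = no fluorescence loss, or compound toxic to the fish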;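 note: larvae 5 to 7 days old with five fish per well; signal comes from phospholipase A2 cleavage of quenched PED6 carried via bile; overnight exposure to compound and PED6 before scoring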). To be noted: Zebrafish larvae PED6 lipid processing, fluorescence scoring; screened at 20 µM (by protocol). In a few lines:
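Also added: quenched phospholipase substrate PED6, 100 nM final, ingested by larvae; System: zebrafish larvae, 5-7 d; Quantity: 5 larvae per well; Compound: 20 µM single dose; Schedule: overnight compound and PED6 incubation; Read-out: visual per-well fluorescence inhibition score; Measured by: By-eye fluorescence microscopy; Medium: E3.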

Experiment [9] can be described thus: inhibitors of Chlamydomonas gravitaxis, primary screen, whole organism, Chlamydomonas reinhardtii, WT vs cilia-less mutant, absorbance, 96-well (AID 463189;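 active = inhibition at or above 50% relative to wild type and mutant plate controls; inactive = inhibition below 50%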;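 note: 0% = wild type cc124 cells in DMSO and 100% = ciliumless bld1 mutant cells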). Particulars: OD600 absorbance, 2 days, at 10 µM, stronger effect = higher value.
Where [10] appears, read: measured here: cell density z-score.
Where [11] appears, read: measured here: nuclear c-Myc green intensity z-score.
Setting [12] is: measured here: nuclear pErk red intensity z-score, stronger effect = higher value.

Consider `CCCOc1ccc(Cc2nn[nH]n2)cc1`, for which, in experiment [1], the cell count is 665. Also, the inhibition in experiment [1] is -9.9% (inactive); in experiment [2] it was -18.7% (inactive); in experiment [4] it was -3.95% (inactive); in experiment [9] it was -6.39% (inactive). In [2], this molecule gave a nuclei count of 154%. The z-score in experiment [3] (setting [10]) was -1.6; in experiment [3] (setting [11]), 0.733; in experiment [3] (setting [12]) it was 2.09. Further, the fluorescence slope in experiment [5] was -0.396 (inactive). The NADPH fluorescence slope in experiment [6] is -5.5e-05 (inactive). Further, in [7], the slope was 0.00599 (inactive). In experiment [8], the molecule was called inactive.

Turning to `COC(=O)C(NC(C)=O)(Nc1ccccc1)C(=O)OC`, the cell count in experiment [1] was found to be 566. The inhibition is -19.3% (inactive) in experiment [1], -259% (inactive) in experiment [2], 18.2% (inactive) in [4] and 2.12% (inactive) in [9]. In addition, in experiment [2], the nuclei count came to 191%. Moreover, the values for the z-score in experiment [3] (setting [10]), in [3] (setting [11]) and in experiment [3] (setting [12]) were 1.28, -1.78 and -0.855, respectively. The fluorescence slope in experiment [5] is -0.532 (inactive). The NADPH fluorescence slope in experiment [6] was -6.4e-05 (inactive). For the same molecule, the slope in experiment [7] was 0.00504 (inactive). In addition, the outcome in experiment [8] was inactive.

Take `Cc1cccc(C)c1NC(=O)CSCC(=O)c1ccc(O)c(O)c1`: the cell count in [1] was 364. Besides, the inhibition was -4.2% (inactive) in experiment [1], -100% (inactive) in [2], 24.7% (inactive) in experiment [4] and -8.43% (inactive) in experiment [9]. Besides, the nuclei count in experiment [2] amounted to 158%. Also, the z-score in experiment [3] (setting [10]) was determined as 0.118; in [3] (setting [11]) it was 0.467; in [3] (setting [12]), 0.0935. The fluorescence slope in experiment [5] is -0.4 (inactive). Moreover, in experiment [6], the NADPH fluorescence slope is -6.4e-05 (inactive). The slope in experiment [7] is 0.00773 (inactive). For the same molecule, in [8], the outcome was inactive.

On to `COc1cccc(-c2nc(NCc3ccco3)c3ccccc3n2)c1O`, for which the cell count in experiment [1] turned out to be 550. In addition, the inhibition in [1] was 3% (inactive); in [2] it was -7.1% (inactive); in experiment [4], -10.5% (inactive); in [9] it was 14.5% (inactive). The nuclei count in experiment [2] worked out at 113%. Further, the z-score stood at 0.234 in experiment [3] (setting [10]), 1.11 in experiment [3] (setting [11]) and 1.04 in experiment [3] (setting [12]). Also, in experiment [5], the fluorescence slope was -0.282 (inactive). Also, in [6], the NADPH fluorescence slope is -1.4e-05 (inactive). For the same molecule, the slope in experiment [7] was 0.00506 (inactive). In experiment [8], the outcome was inactive.

In the case of `COc1cc(C2C(C#N)=C(N)Oc3cc(C)n(CCc4ccccc4)c(=O)c32)cc2c1OCO2` (centres undefined), in [1], the cell count was found to be 331. Also, the inhibition in experiment [1] is -2.4% (inactive); in experiment [2], -42.5% (inactive); in [4] it was 11.4% (inactive); in [9], 11.9% (inactive). Further, the nuclei count in experiment [2] was 165%. For the same molecule, the z-score was -0.617 in [3] (setting [10]), 1.54 in experiment [3] (setting [11]) and 1.26 in [3] (setting [12]). Also, the fluorescence slope in [5] is -0.433 (inactive). Also, the NADPH fluorescence slope in [6] is -0.000158 (inactive). Moreover, the slope in [7] was 0.00471 (inactive). For the same molecule, the result in experiment [8] was inactive.

For the molecule `O=C(Nn1cnnc1)C(c1ccccc1)c1ccccc1`, the cell count in experiment [1] stood at 338. Besides, the inhibition in experiment [1] was -3.7% (inactive); in experiment [2], -164% (inactive); in [4] it was 1.75% (inactive); in experiment [9], 17.9% (inactive). In [2], this molecule showed a nuclei count of 159%. Moreover, the values for the z-score in [3] (setting [10]), in experiment [3] (setting [11]) and in [3] (setting [12]) were 1.4, 0.734 and 1.08, respectively. Also, the fluorescence slope in experiment [5] was -0.417 (inactive). Further, the NADPH fluorescence slope in [6] is -7.3e-05 (inactive). The slope in experiment [7] was 0.00619 (inactive). Besides, the outcome in experiment [8] was inactive.

Turning to `COc1ccc(-c2nnc3sc(COc4ccccc4)nn23)cc1`, in experiment [1], the cell count was 645. The inhibition is -8.4% (inactive) in experiment [1], -95.8% (inactive) in experiment [2], 4.72% (inactive) in experiment [4] and 150% (active) in [9]. The molecule further came in with a nuclei count in experiment [2] of 154%. For the same molecule, the figures for the z-score in experiment [3] (setting [10]), in experiment [3] (setting [11]) and in experiment [3] (setting [12]) were -0.369, -0.469 and -1.07, respectively. Also, in experiment [5], the fluorescence slope is -0.445 (inactive). Besides, in [6], the NADPH fluorescence slope is -0.000151 (inactive). In addition, the slope in [7] is 0.00767 (inactive). In addition, the molecule was called inactive in [8].

As for `CCCCC1(C(=O)OCC)CC(CN2CCOCC2)OC1=O` (centres undefined), the cell count in experiment [1] turned out to be 448. Further, the inhibition in [1] is -21.5% (inactive); in [2], -182% (inactive); in [4], -8.95% (inactive); in experiment [9], 3.54% (inactive). In [2], this molecule gave a nuclei count of 167%. Moreover, the z-score in [3] (setting [10]) is -1.27; in experiment [3] (setting [11]), -1.52; in [3] (setting [12]) it was 2.46. The fluorescence slope in experiment [5] was -0.314 (inactive). Moreover, the NADPH fluorescence slope in [6] was 1.1e-05 (inactive). Also, the slope in experiment [7] is 0.00504 (inactive). The result in experiment [8] was inactive.

For `COc1cccc(C2=CC(c3ccccc3)n3nnnc3N2)c1` (centres undefined), in experiment [1], the cell count came to 586. Also, the inhibition in experiment [1] was 22.3% (inactive); in experiment [2] it was -12.1% (inactive); in experiment [4], -7.01% (inactive); in experiment [9] it was 22.4% (inactive). The molecule also showed a nuclei count in experiment [2] of 120%. The z-score in [3] (setting [10]) was 0.0896; in [3] (setting [11]) it was 0.142; in experiment [3] (setting [12]) it was -0.691. The fluorescence slope in experiment [5] was -0.275 (inactive). Also, the NADPH fluorescence slope in experiment [6] was 1.9e-05 (inactive). Besides, the slope in experiment [7] is 0.00526 (inactive). Moreover, the outcome in experiment [8] was inactive.

With `CCN(CC)CCNc1nc(-c2ccco2)c2c(c1C#N)CC(C)(C)OC2`, in [1], the cell count amounted to 580. The inhibition in experiment [1] was -4.5% (inactive); in [2], 12.3% (inactive); in experiment [4], 9.82% (inactive); in experiment [9] it was 47.8% (inactive). Further, the nuclei count in [2] came out at 110%. The z-score amounted to 0.832 in experiment [3] (setting [10]), 0.195 in [3] (setting [11]) and 0.416 in experiment [3] (setting [12]). For the same molecule, the fluorescence slope in experiment [5] was -0.379 (inactive). Further, the NADPH fluorescence slope in experiment [6] is 1.9e-06 (inactive). The slope in experiment [7] was 0.00425 (inactive). The molecule was called inactive in [8].

With `COc1ccc(OC)c(C2=Nn3c(nnc3-c3ccco3)SC2)c1`, the cell count in experiment [1] is 675. Also, the inhibition in experiment [1] was 1.9% (inactive); in experiment [2], -139% (inactive); in experiment [4], -2.47% (inactive); in [9] it was -10.3% (inactive). Moreover, the nuclei count in [2] stood at 150%. Also, the values for the z-score in [3] (setting [10]), in experiment [3] (setting [11]) and in experiment [3] (setting [12]) were -0.0454, 1.22 and 0.484, respectively. For the same molecule, in [5], the fluorescence slope is -0.399 (inactive). Also, the NADPH fluorescence slope in experiment [6] was -0.000127 (inactive). For the same molecule, the slope in [7] is 0.00666 (inactive). Also, in experiment [8], the call was inactive.

Regarding `O=C1C=C(O)CC(c2ccco2)C1` (centres undefined), in [1], the cell count was 558. Moreover, the inhibition in experiment [1] was 5.7% (inactive); in experiment [2], -59% (inactive); in experiment [4], -6.48% (inactive); in [9], -1.54% (inactive). Also, in experiment [2], the nuclei count was 82%. The results for the z-score in experiment [3] (setting [10]), in experiment [3] (setting [11]) and in experiment [3] (setting [12]) were 0.0297, 0.982 and 0.298, respectively. Also, in experiment [5], the fluorescence slope is -0.469 (inactive). Also, the NADPH fluorescence slope in experiment [6] is -0.00033 (inactive). For the same molecule, the slope in experiment [7] is 0.00402 (inactive). Further, the molecule was called inactive in experiment [8].

`COc1ccccc1C1/C(=C(/O)c2ccc(C)cc2)C(=O)C(=O)N1Cc1ccco1` (centres undefined): in experiment [1], the cell count turned out to be 550. Further, the inhibition is 9.2% (inactive) in experiment [1], 6.3% (inactive) in experiment [2], -11.5% (inactive) in experiment [4] and -13.2% (inactive) in experiment [9]. Moreover, the nuclei count in experiment [2] is 101%. The z-score in experiment [3] (setting [10]) is 0.623; in experiment [3] (setting [11]) it was 0.192; in [3] (setting [12]) it was -1.11. Further, the fluorescence slope in experiment [5] is -0.552 (inactive). Further, the NADPH fluorescence slope in experiment [6] was -6.1e-05 (inactive). Besides, the slope in [7] is 0.00643 (inactive). Also, the molecule was called inactive in experiment [8].

The values are drawn from PubChem BioAssay.
